As a reminder, the Km is the concentration of substrate that gives half-maximal velocity. The term kcat denotes the number of substrate molecules converted per active site and unit of time at saturation.

Vmax, Km and kcat data for seven molecules are collected here from ChEMBL document CHEMBL1141093, “Metabolic regio- and stereoselectivity of cytochrome P450 2D6 towards 3,4-methylenedioxy-N-alkylamphetamines: in silico predictions and experimental validation” (J Med Chem, 2005).

The target of series [1] is T1, Cytochrome P450 2D6 (Homo sapiens, UniProt P10635, F120A). Put plainly: Vmax for oxidation to N-OH-MDMA by cytochrome P450 2D6 (Phe120Ala mutant); expressed in 10E5 fluorescence units min-1 nmol-1 CYP. The class given is ADME. The procedure, abridged:
(§1)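 E. coli membranes expressing His-tagged wild-type or Phe120Ala CYP2D6 (25 nM CYP) were incubated in 50 mM KPi pH 7.4 with 5 mM MgCl2. Substrate was tested at 10 concentrations, 0–200 µM. After 5 min preincubation at 37 °C, an NADPH-regenerating system was added (0.2 mM NADPH final). Reactions ran 10 min and were stopped with HClO4. Products were separated by C18 HPLC and read by fluorescence (ex 280/em 320 nm). Km and Vmax came from nonlinear regression of peak areas; at least two independent experiments.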

The target of series [2] is Cytochrome P450 2D6 (Homo sapiens, UniProt P10635). Description: Vmax for oxidation to 3,4-OH-MA by cytochrome P450 2D6 (wild type pSP19T7LT); expressed in 10E5 fluorescence units min-1 nmol-1 CYP. In kind it is ADME. The procedure, abridged: as §1
The target in series [3] is T1, Cytochrome P450 2D6. Put plainly: Vmax for oxidation to 3,4-OH-MA by cytochrome P450 2D6 (Phe120Ala mutant); expressed in 10E5 fluorescence units min-1 nmol-1 CYP. In kind it is ADME. The procedure, abridged: as §1
Series [4] deals with T1, Cytochrome P450 2D6. Put plainly: Vmax for oxidation to 3,4-OH-MA by cytochrome P450 2D6 (Phe120Ala mutant); expressed as 10E5 fluorescence units min-1 nmol-1 CYP; expressed in 10E5 fluorescence units min-1 nmol-1 CYP. The class given is ADME. The procedure, abridged:
as §1

Series [5] has as its system CCCNC(C)Cc1ccc2c(c1)OCO2. Put plainly: (§2) Michaelis-Menten constant for oxidation to 3,4-OH-MA by cytochrome P450 2D6 (Phe120Ala mutant). The class given is ADME, Homo sapiens. The procedure, abridged:
as §1

The test system of series [6] is CN[C@@H](C)Cc1ccc2c(c1)OCO2. The description is as §2. In kind it is ADME, Homo sapiens. The procedure, abridged:
as §1

Series [7] deals with CNC(C)Cc1ccc2c(c1)OCO2. Described as §2. The class given is ADME, Homo sapiens. The procedure, abridged: as §1
Series [8] relates to CN[C@H](C)Cc1ccc2c(c1)OCO2. Described as §2. In kind it is ADME, Homo sapiens. The procedure, abridged: as §1
Series [9] relates to CCNC(C)Cc1ccc2c(c1)OCO2. The description is as §2. The class given is ADME, Homo sapiens. The procedure, abridged:
as §1

Series [10] has as its system CCCNC(C)Cc1ccc2c(c1)OCO2. Description: (§3) Michaelis-Menten constant for oxidation to MDA by cytochrome P450 2D6 (Phe120Ala mutant). The class given is ADME, Homo sapiens. The procedure, abridged:
as §1

Series [11] has as its system CN[C@@H](C)Cc1ccc2c(c1)OCO2. The description is as §3. In kind it is ADME, Homo sapiens. The procedure, abridged:
as §1

Series [12] has as its system CNC(C)Cc1ccc2c(c1)OCO2. The description is as §3. In kind it is ADME, Homo sapiens. The procedure, abridged:
as §1

Series [13] concerns CN[C@H](C)Cc1ccc2c(c1)OCO2. The description is as §3. The class given is ADME, Homo sapiens. The procedure, abridged: as §1
In series [14] the test system is CCNC(C)Cc1ccc2c(c1)OCO2. The description is as §3. The class given is ADME, Homo sapiens. The procedure, abridged:
as §1

The test system of series [15] is CCCNC(C)Cc1ccc2c(c1)OCO2. Put plainly: (§4) Michaelis-Menten constant for oxidation to N-OH-MDMA by cytochrome P450 2D6 (Phe120Ala mutant). The class given is ADME, Homo sapiens. The procedure, abridged: as §1
For series [16], the system named is CN[C@@H](C)Cc1ccc2c(c1)OCO2. The description is as §4. In kind it is ADME, Homo sapiens. The procedure, abridged: as §1
Series [17] concerns CNC(C)Cc1ccc2c(c1)OCO2. Described as §4. In kind it is ADME, Homo sapiens. The procedure, abridged: as §1
Series [18] relates to CN[C@H](C)Cc1ccc2c(c1)OCO2. The series is described as §4. The class given is ADME, Homo sapiens. The procedure, abridged:
as §1

Series [19] has as its system CCNC(C)Cc1ccc2c(c1)OCO2. The series is described as §4. The class given is ADME, Homo sapiens. The procedure, abridged: as §1
Substrate in series [20]: CN[C@@H](C)Cc1ccc2c(c1)OCO2
Put plainly: (§5) Michaelis-Menten constant for oxidation to 3,4-OH-MA by cytochrome P450 2D6 (wild type pSP19T7LT). In kind it is ADME, Homo sapiens. The procedure, abridged: as §1

Substrate in series [21]: CNC(C)Cc1ccc2c(c1)OCO2
The series is described as §5. The class given is ADME, Homo sapiens. The procedure, abridged:
as §1

Substrate in series [22]: CCCNC(C)Cc1ccc2c(c1)OCO2
The series is described as §5. The class given is ADME, Homo sapiens. The procedure, abridged: as §1

Substrate in series [23]: CN[C@H](C)Cc1ccc2c(c1)OCO2
The series is described as §5. The class given is ADME, Homo sapiens. The procedure, abridged:
as §1

T1 sequence (P10635 whole entry F120A): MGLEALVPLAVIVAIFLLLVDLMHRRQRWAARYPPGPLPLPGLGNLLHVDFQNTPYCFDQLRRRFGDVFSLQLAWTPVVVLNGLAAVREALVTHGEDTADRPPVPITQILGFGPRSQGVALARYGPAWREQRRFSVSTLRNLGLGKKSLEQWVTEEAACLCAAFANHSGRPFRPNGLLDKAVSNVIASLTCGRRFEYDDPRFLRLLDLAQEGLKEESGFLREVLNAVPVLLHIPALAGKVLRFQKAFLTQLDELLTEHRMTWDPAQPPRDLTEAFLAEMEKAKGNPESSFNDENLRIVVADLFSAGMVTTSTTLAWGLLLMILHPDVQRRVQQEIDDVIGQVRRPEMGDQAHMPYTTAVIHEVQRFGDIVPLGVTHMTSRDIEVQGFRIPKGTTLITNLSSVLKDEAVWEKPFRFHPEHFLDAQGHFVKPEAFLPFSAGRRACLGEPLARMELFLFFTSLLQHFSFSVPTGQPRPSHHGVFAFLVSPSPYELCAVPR

As to `CCNC(C)Cc1ccc2c(c1)OCO2` (stereo not drawn), the Vmax came to 1.4 in series [1], 1.2 in series [2] and 2.9 in series [3].

On to `CN[C@@H](C)Cc1ccc2c(c1)OCO2`, for which the values for the Vmax in series [4] and in [1] were 2.4 and 8.4, respectively.

Take `CCCNC(C)Cc1ccc2c(c1)OCO2` (stereo not drawn): the Vmax in series [1] turned out to be 3; in [2] it was 1.3; in series [3], 7.5.

On to `CN[C@H](C)Cc1ccc2c(c1)OCO2`, for which the Vmax in series [1] stood at 10.7; in series [2], 1.2; in series [3], 2.4.

For the molecule `CNC(C)Cc1ccc2c(c1)OCO2` (stereo not drawn) [MIDOMAFETAMINE], the Vmax is 1.2 in series [2] and 2.2 in series [3].

For “Cytochrome P450 2D6 (Homo sapiens; F120A)”, the Michaelis constant (Km) in series [5] was determined as 5.2 µM; in series [6] it was 4.9 µM; in series [7], 11.8 µM; in series [8], 13.2 µM; in series [9], 3.3 µM; in series [10], 9.1 µM. The Km in series [11] came out at 10.3 µM; in [12], 14.5 µM; in series [13] it was 26.1 µM; in series [14] it was 4.5 µM; in series [15], 28 µM; in series [16], 6.9 µM. In addition, the Km in [17] turned out to be 11.2 µM; in series [18], 20.6 µM; in series [19], 5.7 µM. Also, the kcat in series [10] was determined as 0.122 s⁻¹; in series [11] it was 0.0633 s⁻¹; in series [12] it was 0.0583 s⁻¹; in series [13] it was 0.0983 s⁻¹; in series [14], 0.07 s⁻¹.

B1: Cytochrome P450 2D6 (Homo sapiens) (protein)
chain: MGLEALVPLAVIVAIFLLLVDLMHRRQRWAARYPPGPLPLPGLGNLLHVDFQNTPYCFDQLRRRFGDVFSLQLAWTPVVVLNGLAAVREALVTHGEDTADRPPVPITQILGFGPRSQGVFLARYGPAWREQRRFSVSTLRNLGLGKKSLEQWVTEEAACLCAAFANHSGRPFRPNGLLDKAVSNVIASLTCGRRFEYDDPRFLRLLDLAQEGLKEESGFLREVLNAVPVLLHIPALAGKVLRFQKAFLTQLDELLTEHRMTWDPAQPPRDLTEAFLAEMEKAKGNPESSFNDENLRIVVADLFSAGMVTTSTTLAWGLLLMILHPDVQRRVQQEIDDVIGQVRRPEMGDQAHMPYTTAVIHEVQRFGDIVPLGVTHMTSRDIEVQGFRIPKGTTLITNLSSVLKDEAVWEKPFRFHPEHFLDAQGHFVKPEAFLPFSAGRRACLGEPLARMELFLFFTSLLQHFSFSVPTGQPRPSHHGVFAFLVSPSPYELCAVPR
B1: the Km in [20] was 3.3 µM; in series [21], 1.9 µM; in [22], 1 µM; in series [23] it was 2.7 µM. Also, in series [20], the kcat came out at 0.02 s⁻¹.
